Series [1] has as its system Plasmodium falciparum. Description: Antimalarial activity against Plasmodium falciparum FCB infected in human A-positive type erythrocytes after 72 hrs by SYBR Green I assay.
For series [2], the system named is Plasmodium falciparum. Description: Drug uptake in Plasmodium falciparum assessed as subcellular localization at 500 nM. The series is classed as ADME, organism-based. The conditions noted are these: 0.5 µM. A digest of the protocol:
(§1)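 Mixed-stage P. falciparum cultures were exposed to 500 nM fluorescent probe for 10 min in RPMI at 37 °C. They were washed twice with PBS, viewed directly or after 0.2% saponin release, and imaged live by epifluorescence at 100X oil immersion, with phase contrast overlay.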

A short description of series [3]: Drug uptake in Plasmodium falciparum assessed as cytoplasmic accumulation at 500 nM. It is filed as ADME, Cytoplasm. The following applies: 0.5 µM. A digest of the protocol:
as §1

Series [4] deals with Plasmodium falciparum. Description: Induction of peroxidation of Plasmodium falciparum membrane-incorporated BODIPY at 250 nM after 2.5 hrs by fluorescence microscopic analysis. It is filed as functional, organism-based. A digest of the protocol: (§2)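 Cultures at each asexual stage were exposed at 37 °C for 2.5 h to 250 nM compound or 0.01% MeOH vehicle, then to 40 nM BODIPY 581/591 C11 for a further 30 min. Trophozoites were saponin-released; ring and segmenter stages were imaged in erythrocytes. Peroxidation was read as a red-to-yellow/green fluorescence shift by microscopy.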

For series [5], the system named is Plasmodium falciparum. The experiment in a line: Induction of peroxidation of Plasmodium falciparum membrane-incorporated BODIPY at ring stage at 250 nM after 2.5 hrs by fluorescence microscopic analysis. The series is classed as functional, organism-based. In a few lines:
as §2

Series [6] has as its system Plasmodium falciparum. The experiment in a line: Induction of peroxidation of Plasmodium falciparum membrane-incorporated BODIPY at trophozoite stage at 250 nM after 2.5 hrs by fluorescence microscopic analysis. The series is classed as functional, organism-based. A digest of the protocol:
as §2

For series [7], the system named is Plasmodium falciparum. The experiment in a line: Induction of peroxidation of Plasmodium falciparum membrane-incorporated BODIPY at asexual stage at 250 nM after 2.5 hrs by fluorescence microscopic analysis. The series is classed as functional, organism-based. In a few lines:
as §2

A short description of series [8]: Binding affinity to Plasmodium falciparum calcium-transporting ATPase.
Series [9] concerns Plasmodium falciparum. The experiment in a line: Antimalarial activity against Plasmodium falciparum K1 infected in human A-positive type erythrocytes after 72 hrs by SYBR Green I assay. The following applies: K1, 72 h.
Series [10] can be described thus: Drug uptake in Plasmodium falciparum assessed as accumulation in small spherical structures in digestive vacuole at 500 nM. The series is classed as ADME. The conditions noted are these: 0.5 µM. In a few lines:
as §1

Series [11] in a line: Drug uptake in Plasmodium falciparum […] lipid bodies assessed decrease in fluorescence at 500 nM pretreated with 500 nM unlabeled compound. The series is classed as ADME. The conditions noted are these: 0.5 µM. In a few lines:
(§3)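 Mid- to late trophozoite cultures were pre-treated for 10 min at 37 °C with 500 nM unlabeled trioxolane or 0.01% MeOH vehicle in warm complete medium. Medium was then replaced with 500 nM fluorescent trioxolane for 10 min. Cells were washed, saponin-released and examined by fluorescence microscopy. Labeled NLB were counted in ~10 random fields (~300 parasites per group) and normalised to parasite number. Results are % decrease versus MeOH, from 3 experiments with t test.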

Series [12] is described as follows: Drug uptake in Plasmodium falciparum assessed as accumulation in […] lipid bodies at 500 nM in presence of methanol. It is filed as ADME. The following applies: 0.5 µM. In a few lines:
as §3

A short description of series [13]: Drug uptake in Plasmodium falciparum assessed as accumulation in nuclear lipid bodies at 500 nM. It is filed as ADME. The following applies: 0.5 µM, in the assay text read “neutral lipid bodies” for “nuclear lipid bodies”. A digest of the protocol: (§4)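 Mixed-stage P. falciparum cultures (strains FCB and 7G8, grown in human A+ or AB+ erythrocytes at 37 °C in supplemented RPMI 1640 under 90% N2/5% O2/5% CO2) were exposed to 500 nM probe for 10 min in RPMI at 37 °C. Cells were washed twice with PBS, viewed directly or after 0.2% saponin release, and imaged by 100X oil-immersion epifluorescence with phase contrast.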

Series [14] in a line: Drug uptake in Plasmodium falciparum assessed as accumulation in membranous structures at 500 nM. The series is classed as ADME. The conditions noted are these: 0.5 µM. A digest of the protocol: as §4

Active and inactive are the calls of the source. The calls are words filed in the database; no cut-off is given here.

The molecule `CN(C)c1cccc2c(S(=O)(=O)NCCCNC3CCC4(CC3)OOC3(O4)C4CC5CC(C4)CC3C5)cccc12` (mixture of isomers) yielded a half-maximal inhibitory concentration (IC50) in series [1] of 14.6 nM. The Drug uptake result in [2] is given as “Not Active”; in [3], “Active”.

Molecule `C[C@@H]1CC[C@H]2[C@@H](C)C(=O)O[C@@H]3O[C@@]4(C)CC[C@@H]1[C@]32OO4` [ARTEMISININ] yielded an IC50 in series [1] of 8 nM.

As for `CC(C)(C)OC(=O)NCCCNC1CCC2(CC1)OOC1(O2)C2CC3CC(C2)CC1C3` (mixture of isomers), the midpoint of inhibition in [1], the IC50, lay at 12.6 nM. In addition, the result in series [4], in series [5], in series [6] and in series [7] was Active.

Consider `CC(C)(N)CNC(=O)C[C@H]1CC[C@]2(CC1)OO[C@]1(O2)C2CC3CC(C2)CC1C3` [OZ277], for which, in series [8], the Ki was found to be 7900 nM. This molecule also displayed a concentration for half-maximal inhibition (IC50) in series [9] of 2.5 nM.

In series [1], `CN(C)c1cccc2c(S(=O)(=O)OC34CC5CC(C3)C3(OOC6(CCCCC6)O3)C(C5)C4)cccc12` (mixture of isomers) displayed a half-maximal inhibitory concentration (IC50) of 17.9 nM. Further, the Drug uptake result was “Active” in series [10], “Not Active” in series [11] and “Active” in series [12].

Regarding `CN(C)c1cccc2c(S(=O)(=O)OC34CC5CC(C3)C3(OCC6(CCCCC6)O3)C(C5)C4)cccc12` (mixture of isomers), in series [1], the IC50 amounted to 25000 nM. For the same molecule, the Drug uptake entry in series [13] and in series [14] was “Not Active” in each case.
